Consider four compounds from ChEMBL document CHEMBL1138288, “2-phenylimidazopyridines, a new series of Golgi compounds with potent antiviral activity” (J Med Chem, 2007).

Test [1] in a line: Inhibition of IgE production in antigen-sensitized BALB/c mouse spleen cells. In kind it is functional, tissue-based.
Test [2] has as its system Human alphaherpesvirus 2. The test is described as follows: Antiviral activity against HSV2-infected Vero cells. It counts as functional, organism-based.
A further test concerns Vaccinia virus. As to the kind of experiment: Antiviral activity against Vaccinia virus-infected Vero cells. In kind it is functional, organism-based, Orthopoxvirus vaccinia.
For test [3], the system named is Vesicular stomatitis virus. The test is described as follows: Antiviral activity against VSV-infected Vero cells. It counts as functional, organism-based.
The subject of test [4] is California encephalitis virus. The test is described as follows: Antiviral activity against California encephalitis virus-infected Vero cells. It counts as functional, cell-based.
In the next test the test system is San Angelo virus. The test is described as follows: Antiviral activity against San Angelo virus-infected Vero cells. It counts as functional, organism-based.
A further test has as its system Simian virus 40. The test is described as follows: Antiviral activity against SV40-infected Vero cells. Conditions: Betapolyomavirus macacae. In kind it is functional, organism-based. The essentials:
(§1)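 Cells were seeded at about 50 000/well and infected 24 h later at MOI 0.1 or less, with drug added alongside. Once infectivity was evident, cells were washed and stained with methylene blue/carbol fuchsin in methanol for 10 min at room temperature.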

The next test relates to Murine hepatitis virus. The test is described as follows: Antiviral activity against mouse hepatitis virus-infected NCTC clone-1469 cells. It counts as functional, organism-based. The essentials: as §1
For another test, the system named is Modoc virus. As to the kind of experiment: Antiviral activity against Modoc virus-infected HeLa-H1 cells. It counts as functional, organism-based.
The test system of the next test is Enterovirus. As to the kind of experiment: Antiviral activity against Rhinovirus-infected HeLa-H1 cells. In kind it is functional, organism-based.
Test [5] has as its system Human alphaherpesvirus 2. As to the kind of experiment: Antiviral activity against HSV2 MS-infected IAF/HA-HO guinea pig assessed as suppression of vesicle formation at 2% applied topically four times a day for 3 days. It counts as functional, organism-based. The essentials: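 Six hairless guinea pigs were each inoculated at three back sites with HSV-2 MS strain. Sites received drug at 2% in vehicle, vehicle alone, or nothing, rotated between sites so each animal was its own control. Vehicle was 38% Gelucire 44/14, 38% PEG 400, 10% Tween 80 and 10% N-methylpyrrolidinone. Dosing was topical, four times daily at about 2.5 h intervals. Vesicle formation was assessed on day 4 after inoculation.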

Test [6] in a line: Selectivity ratio, IC50 HSV2-infected Vero cells to IC50 for inhibition of IgE production in antigen-sensitized BALB/c mouse spleen cells. In kind it is functional.
Test [7] in a line: Selectivity ratio, IC50 for vaccinia virus-infected Vero cells to IC50 for inhibition of IgE production in antigen-sensitized BALB/c mouse spleen cells. In kind it is functional.
The mark [8] stands for this setting: California encephalitis virus, Vero.

SMILES strings stand for the structures. The source made the active and inactive calls. The rule behind the calls is not given here. Where only a bound is given, the exact number is not on record here.

Broadly, the IC50 is the concentration at which inhibition is half-maximal.

For the compound `O=C(Nc1ccc(-c2nc3cc(NC(=O)C45CC6CC(CC(C6)C4)C5)ncc3[nH]2)cc1)C12CC3CC(CC(C3)C1)C2`, the IC50 in [1] (Mus musculus, BALB/c, Spleen) is 0.001 µM; with Human alphaherpesvirus 2 [2] (Human alphaherpesvirus 2, Vero), 0.005 µM; with Vaccinia virus (Orthopoxvirus vaccinia, Vero), 0.01 µM; in test [3], > 2 µM; in test [4] (setting [8]), 0.006 µM; in the test with San Angelo virus (San Angelo virus, Vero), 0.006 µM. For the same compound, the IC50 in the test on Simian virus 40 is > 2 µM; with Murine hepatitis virus (Murine coronavirus), 0.008 µM; in the test with Modoc virus, 0.02 µM; in the test with Enterovirus (Enterovirus, HeLa H1), 0.01 µM. The result with Human alphaherpesvirus 2 [5] was Active.

Consider `O=C(Nc1ccccn1)c1ccc2[nH]c(-c3ccc(NC(=O)[C@]45CC6CC(C4)[C@@H](O)C(C6)C5)cc3)nc2c1`, for which the IC50 is 0.01 µM in test [1] (Mus musculus, BALB/c, Spleen); 1.5 µM in the test with Human alphaherpesvirus 2 [2] (Human alphaherpesvirus 2, Vero); 1.8 µM with Vaccinia virus (Orthopoxvirus vaccinia, Vero); > 2 µM in test [3]; 0.06 µM in test [4] (setting [8]); 0.135 µM with San Angelo virus (San Angelo virus, Vero). In addition, the IC50 in the test with Simian virus 40 is > 2 µM; with Murine hepatitis virus (Murine coronavirus), 0.1 µM; with Modoc virus, 0.4 µM; in the test on Enterovirus (Enterovirus, HeLa H1), 0.2 µM. The “Ratio IC50” value in test [6] and in test [7] was 150 in each case.

As for `CC(=O)OC1C2CC3CC1CC(C(=O)Nc1ccc(-c4nc5cc(C(=O)Nc6ccccn6)ccc5[nH]4)cc1)(C3)C2` (centres undefined), the IC50 in test [1] (Mus musculus, BALB/c, Spleen) was 0.01 µM; in the test on Human alphaherpesvirus 2 [2] (Human alphaherpesvirus 2, Vero) it was 1 µM; with Vaccinia virus (Orthopoxvirus vaccinia, Vero) it was 1.5 µM; in test [3] it was > 2 µM; in [4] (setting [8]), 0.13 µM; with San Angelo virus (San Angelo virus, Vero) it was 0.06 µM. The IC50 in the test on Simian virus 40 was > 2 µM; in the test with Murine hepatitis virus (Murine coronavirus) it was > 0.6 µM; with Modoc virus, 0.2 µM; in the test with Enterovirus (Enterovirus, HeLa H1) it was 0.2 µM. In addition, the “Ratio IC50” value in test [6] and in test [7] was >100 throughout.

Turning to `O=C(Nc1ccccn1)c1ccc2[nH]c(-c3ccc(NC(=O)C45CC6CC(CC(C6)C4)C5)cc3)nc2c1` (stereo in doubt; 1d), the IC50 turned out to be 0.012 µM in test [1]; 0.3 µM with Human alphaherpesvirus 2 [2] (vero); 0.3 µM with Vaccinia virus (vero); 0.2 µM in test [4] (vero); 0.2 µM in the test on San Angelo virus (vero); 0.03 µM in the test on Murine hepatitis virus. This compound also came in with an IC50 in the test with Enterovirus (hela-h1) of 0.2 µM. In addition, the “Ratio IC50” value in test [6] and in [7] was 25 in each case.
